Only some compounds are listed: those with a hit (about 1.8% of all), similar ones and a draw of the others.
M4 PAM – positive allosteric modulators of human muscarinic M4 receptor | activation, % at 3 µM | 360,000 compounds, 0.4% hits | P08173 | CHO-K1 hM4/Gqi5, Fluo-8 calcium fluorescence, ACh EC20; 0% = ACh EC20, 100% = maximal ACh | AID 624126;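 active = activation above its plate's cutoff, the mean activation of sample wells plus 3 SD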
CHRM4 agonist – CHRM4 agonism in calcium assay; CHO-K1 hM4/Gqi5, Fluo-8 calcium fluorescence; vehicle 0%, full acetylcholine response 100%; 360,000 compounds, 0.14% hits; P08173; activation, % at 3 µM; AID 624127;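 active = activation above the run mean over all test wells plus 3 SD, cut at about 32% in these data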;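 also: peak over basal fluorescence ratio per well then scaled between controls; 0% = DMSO wells and 100% = acetylcholine at EC100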
CHRM5 PAM – CHRM5 positive allosteric modulation; P08912; activation, % at 3 µM; 360,000 compounds, 0.3% hits; CHO-K1 hM5, Fluo-8 calcium, ACh EC20 PAM; 0% = ACh EC20, 100% = ACh EC100;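 active = activation above the run cutoff, the mean activation of all test compounds plus 3 SD, cut at about 18% in these data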
Target sequence (P08912 whole entry, looked up): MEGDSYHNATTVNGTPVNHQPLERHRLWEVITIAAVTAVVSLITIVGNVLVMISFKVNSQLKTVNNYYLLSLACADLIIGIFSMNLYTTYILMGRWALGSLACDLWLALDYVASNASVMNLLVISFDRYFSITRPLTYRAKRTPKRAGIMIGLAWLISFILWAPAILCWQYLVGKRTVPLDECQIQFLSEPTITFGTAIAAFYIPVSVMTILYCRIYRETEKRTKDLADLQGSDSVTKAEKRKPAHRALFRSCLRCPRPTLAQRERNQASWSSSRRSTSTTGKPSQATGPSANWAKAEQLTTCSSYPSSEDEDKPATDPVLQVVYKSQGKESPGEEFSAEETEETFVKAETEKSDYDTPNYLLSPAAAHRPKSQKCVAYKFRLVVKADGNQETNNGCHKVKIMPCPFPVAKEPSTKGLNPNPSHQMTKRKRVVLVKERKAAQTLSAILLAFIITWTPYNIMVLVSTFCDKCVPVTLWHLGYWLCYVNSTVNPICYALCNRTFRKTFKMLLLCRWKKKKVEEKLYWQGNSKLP
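System: CHO-K1 cell line with stable human muscarinic M5 receptor expression | Also added: EC20 acetylcholine as agonist stimulus | Compound: One concentration, 3 µM final (nominal) | Timing: Fluo-8 loading 80 min at 37 °C plus 30 min room temperature | Measured by: Fluo-8 calcium dye fluorescence, kinetic read | Read-out basis: % activation, ACh-normalized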
CHRM4 antagonist – antagonists of human muscarinic M4 receptor (CHRM4); P08173; inhibition, % at 3 µM; CHO-hM4 cells, ACh EC80, Fluo-8 calcium fluorescence; 360,000 compounds, 0.73% hits;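 active = inhibition above its plate's cutoff, the mean inhibition of sample wells plus 3 SD, cut at about 27% in these data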;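 also: 0% = acetylcholine EC80 with DMSO and 100% = DMSO without agonist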
M5 ag – agonists of human muscarinic M5 receptor (CHRM5) | P08912 | CHO-K1 hM5 cells, Fluo-8 calcium fluorescence; 0% DMSO wells, 100% maximal acetylcholine response | activation, % at 3 µM | 360,000 compounds, 0.19% hits;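 active = activation above the run's mean over test compounds plus 3 SD, cut at about 23% in these data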;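 also: signal is peak over basal fluorescence ratio across the kinetic read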
M5 antag – antagonists of human muscarinic M5 receptor (CHRM5); P08912; CHO-hM5 cells, Fluo-8 calcium fluorescence, ACh EC80; inhibition, % at 3 µM; 360,000 compounds, 0.59% hits; AID 624040;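 active = inhibition above a per-plate cutoff, the mean of that plate's test compounds plus 3 SD, cut at about 27% in these data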;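 also: 0% = acetylcholine EC80 with DMSO and 100% = DMSO without agonist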
* hit, by the source's call.

SMILES	M4 PAM	CHRM4 agonist	CHRM5 PAM	CHRM4 antagonist	M5 ag	M5 antag
O=C(Nc1ccccc1)N1CCC(C(=O)N2CCCC(C(F)(F)F)C2)CC1 (stereo not drawn)	6	1	8	-1	1	-3
CCN(CC)c1ncnc2c1ncn2[C@H]1CN(Cc2ccccc2)C[C@@H](COC(C)=O)O1	9	7	2	-27	-1	-9
Cc1cc(C(=O)N/N=C/c2c(C)[nH]n(-c3ccccc3)c2=O)n[nH]1	7	0	19*	-2	-4	-15
CNC(=S)NCc1ccc2[nH]c(C)cc2c1	5	0	18*	-3	-3	1
C=CCn1c(C)cc(C(=O)CSc2nc3ccccc3c(=O)[nH]2)c1C	-12	21	-29	6	3	22
COc1cccc(C(NC(C)=O)c2nc(-c3cccc(C(=O)O)c3)cs2)c1 (stereo not drawn)	0	1	-3	-16	1	-1
CN(CC(=O)Nc1cccc(F)c1)C(=O)c1cccnc1Sc1ccccc1Cl	6	5	-5	-18	1	-7
CN(CCO)c1cc(Sc2nc3ccccc3s2)c2nonc2c1[N+](=O)[O-]	-13	4	-13	93*	1	21
CC[n+]1c(C)sc2c(C)cc(C)cc21	-3	-1	27*	4	14	-6
Cc1ccc(Cn2c(SCCN3CCCCC3)nc3c2c(=O)n(C)c(=O)n3C)cc1	-1	0	0	-2	-7	-4
COc1cc(/C=N/N2C(=O)CSC2=S)cc(Br)c1O	-30	69*	-21	8	56*	10
CCN1CCN(C(=S)Nc2ccc3nc4n(c(=O)c3c2)CCCCC4)CC1	27*	7	4	-9	-1	1
CC(=O)Nc1ccc(S(=O)(=O)N(C)CC(=O)NNc2c(F)c(F)cc(F)c2F)cc1	0	1	1	-2	1	12
CCOC(=O)C1=C(C)OC(N)=C(C#N)C1c1cccc(C)c1 (stereo not drawn)	1	1	15	0	2	-6
Cc1ccc(S(=O)(=O)N2CCN(C(=O)Cn3nc(C)c([N+](=O)[O-])c3C)CC2)c(C)c1	3	5	-4	-21	-6	-10
CC(Oc1ccc(Cl)cc1)C(=O)Nc1cccc(S(=O)(=O)N2CCCC2)c1 (stereo not drawn)	3	1	-2	-17	0	-2
CCc1c(N)nc(N)nc1Nc1ccc(C)c(C)c1	7	4	-12	-17	2	4
O=C1NC[C@@H](CCCCN2C[C@H](Cc3ccc(O)cc3)N(CCc3ccc(O)cc3)C(=O)C2=O)N(CCc2ccc(O)cc2)C1=O	8	3	0	-7	2	-4
CC(NS(=O)(=O)OCC(Cl)(Cl)Cl)c1ccc(C(C)(C)C)cc1 (stereo not drawn)	-13	4	-25	45*	-11	15
CCCCCN1C=CC=C/C1=C\C=C(C#N)C#N	-11	4	-3	14	10	-1
CCn1c(SCC(=O)c2cc(OC)ccc2OC)nnc1C(C)C	19*	1	7	-12	-7	-9
COCn1c(-c2ccccc2)nc2ccccc21	29*	1	3	-3	-4	-12
CCOc1ccc(S(=O)(=O)NC(Cc2cnc[nH]2)C(=O)O)cc1 (stereo not drawn)	21*	3	9	-6	5	5
Cc1ccc(-n2c(-c3ccccc3)c[n+]3c2CCc2ccccc2-3)c(C)c1	-20	4	-22	26	-14	35*
CCc1ccc(CN2CCC(Oc3ccc(C(=O)N4CCCC4)cc3)CC2)cc1	-16	1	-9	36*	-9	15
SMILES	M4 PAM	CHRM4 agonist	CHRM5 PAM	CHRM4 antagonist	M5 ag	M5 antag
O=C(CN1CCC(O)CC1)N1c2ccccc2C=Cc2ccccc21	-21	1	-33	29*	-10	19
CN(C)Cc1c(C(=O)N/N=C/CCc2ccccc2)nnn1-c1nonc1N	6	2	-2	-8	-2	6
Cc1ccc(C(=O)Nc2c(C)cc(C)c3cccnc23)cc1	14*	2	2	-10	-1	9
COc1ccc(NC(=O)C2(C)CCCN2C(=O)C(C)C)cc1OC (stereo not drawn)	4	0	-4	-10	0	2
C=CCNC(=O)CSc1nnc(-c2ccccn2)n1Cc1ccccc1	11	1	22*	2	-3	-4
Cc1onc(-c2c(F)cccc2Cl)c1C(=O)NC1CC1	-3	2	0	-2	-1	6
CC(=O)NCCNC(=O)c1ccc(CSc2nc3ccccc3s2)cc1	-13	1	1	39*	-1	-4
N#C/C(=C/c1ccc(N2CCCCCC2)o1)c1ccc(Cl)cc1	-12	3	7	27*	6	2
COc1ccc(CN(C(=O)CSc2nnc(-c3ccc(F)cc3)o2)c2ccc(F)cc2)cc1	6	2	-3	1	3	6
CCC(C)[C@H](NC(=O)N1CCC(C)CC1)C(=O)OC (stereo partly drawn)	-12	0	-3	-3	-7	6
CC(C)=CC(=O)O[C@@H]1Cc2c(ccc3ccc(=O)oc23)OC1(C)C	15	-2	25*	-13	-7	-1
Cc1c(CC(=O)NCCCCCC(=O)O)c(=O)oc2c(C)c3oc4c(c3cc12)CCCC4	14*	1	4	-4	-4	-3
Cn1ccc(C(=O)N/N=C/c2c[nH]c3ccccc23)n1	-1	3	28*	-23	1	-3
COc1ccc(CNC(=O)Nc2nc(C(N)Cc3ccc(F)cc3)cs2)cc1 (stereo not drawn)	-5	18	2	19	9	9
COc1ccc2c(c1)C(=O)Cc1ccccc1O2	0	0	3	-2	-4	10
CC(C)(C)n1nnnc1C(c1cccs1)N(Cc1cccnc1)Cc1ccco1 (stereo not drawn)	-17	-2	-48	26	-16	70*
CCOC(=O)CC(NC(=O)c1ccco1)c1ccc(OC)cc1 (stereo not drawn)	6	0	21*	-7	-4	-2

Assay outcomes as filed in PubChem BioAssay.
